# ChEMBL document CHEMBL1287740, “Synthesis and bio-evaluation of alkylaminoaryl phenyl cyclopropyl methanones as antitubercular and antimalarial agents” (Bioorg Med Chem, 2010)
# Legend:
# [1] = Cytotoxicity against african green monkey Vero cells after 72 hrs; assay type: cell-based; details: chlorocebus sabaeus
# Summary of the method: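 Vero (C1008 monkey kidney) cells grown in MEM + 15% FBS, 5% CO2, 37 °C. Trypsinized cells at 1 × 10^5 cells/ml seeded and allowed to adhere overnight, then exposed to serial compound dilutions for 72 h. Resazurin added and fluorescence read after 4 h.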
# [2] = Selectivity index, ratio of CC50 for african green monkey (Cercopithecus aethiops) Vero cells to IC50 for Plasmodium falciparum 3D7; assay type: functional
# Summary of the method: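 Ratio of Vero CC50 (resazurin fluorescence after 72 h exposure) to P. falciparum 3D7 IC50 (radiolabelled hypoxanthine uptake; 24 h compound exposure, then 48 h with label).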
# [3] = tested on: Mycobacterium tuberculosis; assay: Antimicrobial activity against Mycobacterium tuberculosis H37Rv after 30 days by agar microdilution method; assay type: functional
# Summary of the method: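 Twofold dilutions of compound in DMSO incorporated into Middlebrook 7H10 medium with OADC supplement in slanted tubes, preincubated 37 °C for 24 h, then streaked with H37Rv harvested from L-J medium into 0.85% saline with 0.05% Tween-80 (5 × 10^5 bacilli per tube). Incubated at 37 °C; MIC = lowest concentration giving complete inhibition of colonies versus drug-free control.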
# Plasmodium falciparum [4] = assay: Antimalarial activity against Plasmodium falciparum 3D7 assessed as radiolabeled hypoxanthine uptake after 48 hrs by scintillation counting; assay type: functional, organism-based; details: 3D7, 48 h
# Summary of the method: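 Chloroquine-sensitive P. falciparum 3D7 asynchronous culture at 0.5% parasitaemia and 1.5% hematocrit, exposed to compounds for 24 h at 37 °C in CO2. Radiolabelled hypoxanthine (0.5 µCi/well) then added and incubation continued 48 h. Cells harvested onto filter paper, and radioactivity counted by scintillation β-counter. IC50 derived from hypoxanthine uptake.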
# Plasmodium falciparum [5] = assay: Antimalarial activity against Plasmodium falciparum 3D7 assessed as maturation of schizonts after 24 to 32 hrs by microdilution method; assay type: functional
# Summary of the method: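 P. falciparum 3D7 (chloroquine sensitive); twofold serial dilutions in complete RPMI 1640 from 10 mg/ml DMSO stocks, parasitized RBCs added (final hematocrit 3–4%, 1.0–2.0% parasitaemia, >95% rings). Incubated 24–32 h at 37 °C with 5% CO2. Thin smears stained with 15% Giemsa; schizont maturation scored against controls to give MIC.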
# Mycolicibacterium aurum [6] = assay: Inhibition of type II fatty acid biosynthesis pathway in Mycobacterium aurum at 50 uM after 12 hrs by lacZ reporter assay relative to untreated control; assay type: functional
# Summary of the method: (§1)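 Recombinant M. aurum lacZ reporter strains (kasA promoter or hsp60 promoter) grown in Sauton's medium with kanamycin at 37 °C to 0.5 OD600, diluted to 0.04–0.05 OD, equilibrated 2 h, then treated 12 h at 37 °C (10, 25, 50, 75 µM). Cells sonicated in PBS pH 7.2 and protein normalized by Bradford. β-gal measured with ONPG (4 mg/ml), 30 min at 37 °C, stopped with Na2CO3, OD 410 nm. Triplicates, relative to untreated control.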
# Mycolicibacterium aurum [7] = assay: Inhibition of type II fatty acid biosynthesis pathway in Mycobacterium aurum at 25 uM after 12 hrs by lacZ reporter assay relative to untreated control; assay type: functional; summary of the method: as §1
Compound,CC50 at 72 h [1],Ratio CC50/IC50 [2],MIC [3],IC50 (Plasmodium falciparum [4]),MIC (Plasmodium falciparum [5]),inhibition at 50 µM (Mycolicibacterium aurum [6]),inhibition at 25 µM (Mycolicibacterium aurum [7])
CCCCCCCC/C=C\CCCCCCCCNc1ccc(C(=O)C2CC2c2ccc(Cl)cc2)cc1 (configuration not stated),393 µg/mL,5.24,12.5 µg/mL,75.1 µg/mL,> 50 µg/mL,–,–
CCCCCCCCCCCCNc1ccc(C(=O)C2CC2c2ccc(Cl)cc2)cc1 (configuration not stated),386 µg/mL,37.08,Insoluble,10.4 µg/mL,> 50 µg/mL,32.7%,27%
NNC(=O)c1ccncc1 [ISONIAZID],–,–,0.025 µg/mL,–,–,–,–
O=C(c1ccc(N2CCN(c3cccc(Cl)c3Cl)CC2)cc1)C1CC1c1ccc(Cl)cc1 (configuration not stated),383 µg/mL,43.38,12.5 µg/mL,8.82 µg/mL,50 µg/mL,31.8%,15.7%
COc1ccc(C2CC2C(=O)c2ccc(N3CCN(C)CC3)cc2)cc1OC (configuration not stated),77.8 µg/mL,37.23,> 12.5 µg/mL,2.09 µg/mL,50 µg/mL,–,–
CN(C)c1ccc(C(=O)C2CC2c2ccc(Cl)cc2)cc1 (configuration not stated),344 µg/mL,240.4,Insoluble,1.43 µg/mL,10 µg/mL,–,–
CCN(CC)CCCC(C)Nc1ccnc2cc(Cl)ccc12 (configuration not stated) [CHLOROQUINE],–,–,–,–,0.05 µg/mL,–,–
CCCCCCCCNc1ccc(C(=O)C2CC2c2ccc(Cl)cc2)cc1 (configuration not stated),214 µg/mL,100.53,> 12.5 µg/mL,2.13 µg/mL,10 µg/mL,23.9%,30.2%
O=C(c1ccc(N2CCOCC2)cc1)C1CC1c1ccc(Cl)cc1 (configuration not stated),453 µg/mL,149.92,> 12.5 µg/mL,3.02 µg/mL,10 µg/mL,3.81%,29.8%
O=C(c1ccc(NCCn2cnc3ccccc32)cc1)C1CC1c1ccc(Cl)cc1 (configuration not stated),285 µg/mL,385.45,12.5 µg/mL,0.74 µg/mL,2 µg/mL,16.9%,1.03%
O=C(c1ccc(NCCn2ccnc2)cc1)C1CC1c1ccc(Cl)cc1 (configuration not stated),243 µg/mL,6948.57,6.25 µg/mL,0.035 µg/mL,0.062 µg/mL,50.2%,48.6%
CC(C)CCCC(C)Nc1ccc(C(=O)C2CC2c2ccc(Cl)cc2)cc1 (configuration not stated),–,–,> 12.5 µg/mL,–,–,27.4%,17.5%
O=C(c1ccc(N2CCCC2)cc1)C1CC1c1ccc(Cl)cc1 (configuration not stated),431 µg/mL,44.26,12.5 µg/mL,9.75 µg/mL,> 50 µg/mL,–,–
O=C(/C=C/c1ccc(Cl)cc1)c1ccc(NCc2ccco2)cc1,404 µg/mL,531.62,12.5 µg/mL,0.76 µg/mL,10 µg/mL,–,–
O=C(c1ccc(N2CCCCC2)cc1)C1CC1c1ccc(Cl)cc1 (configuration not stated),284 µg/mL,46.99,> 12.5 µg/mL,6.05 µg/mL,10 µg/mL,–,–
CCCCCCCNc1ccc(C(=O)C2CC2c2ccc(OC)c(OC)c2)cc1 (configuration not stated),273 µg/mL,121.67,> 12.5 µg/mL,2.24 µg/mL,10 µg/mL,–,–
COc1ccc(CNc2ccc(C(=O)C3CC3c3ccc(Cl)cc3)cc2)cc1OC (configuration not stated),422 µg/mL,52.73,> 12.5 µg/mL,8 µg/mL,10 µg/mL,–,–
O=C(/C=C/c1ccc(Cl)cc1)c1ccc(N2CCCCC2)cc1,235 µg/mL,26.3,> 12.5 µg/mL,8.92 µg/mL,50 µg/mL,–,–
O=C(c1ccc(NCCO)cc1)C1CC1c1ccc(Cl)cc1 (configuration not stated),305 µg/mL,508.33,> 12.5 µg/mL,0.6 µg/mL,2 µg/mL,–,–
